Measured values from different studies.
Lines come from different studies, so protocols differ.
Target: Serine/threonine-protein kinase SIK2 (SIK2, Homo sapiens, UniProt Q9H0K1)

C[C@H]1CCN(c2nccc(-c3cnn4ncccc34)n2)C1
remaining binding (binding; 1 µM): 100%

N#Cc1ccc(Nc2ccc3[nH]c(=O)[nH]c3c2)c(Cl)c1
remaining binding (cell-free assay, competition with immobilised ligand; 1 µM): 100%

CN(C)c1ncc(F)c(-c2cnn3ncccc23)n1
remaining binding (binding; 1 µM): 100%

CCN1CCN(Cc2ccc(C(=O)Nc3ccc(C)c(Oc4ccc5c(c4)CC(=O)N5)c3)cc2C(F)(F)F)CC1
remaining binding (binding, competition with immobilised ligand; 1 µM): 80%

COc1ccnn2ncc(-c3ccnc(N(C)C)n3)c12
remaining binding (binding; 1 µM): 92%

O=C(NCCCN1CCOCC1)c1ccc(Nc2nccc(-c3cc4ccccc4s3)n2)cc1
remaining binding (binding, competition with immobilised ligand; 1 µM): 51%

c1ccc(N2CCN(Cc3nc4ccccc4[nH]3)CC2)nc1
remaining binding (binding, competition with immobilised ligand; 1 µM): 100%

N[C@@H]1CCN(c2nccc(-c3cnn4ncccc34)n2)C1
remaining binding (binding; 1 µM): 100%

CC(=O)Nc1c(C(C)=O)c(=O)n(C)c2nc(-c3ccc(Cl)cc3Cl)c(-c3ccc(Cl)cc3)cc12
remaining binding (cell-free assay, competition with immobilised ligand; 1 µM): 100%

FC(F)(F)Oc1cccc(-c2cnc3ccc(-c4ccncc4)nn23)c1
remaining binding (binding, competition with immobilised ligand; 5 µM): 52%

O=C(Nc1c[nH]nc1C(=O)NC1CCNCC1)c1cc(F)cc(F)c1
remaining binding (binding, competition with immobilised ligand; 1 µM): 100%

O=C(c1ccc(Nc2nccc(-c3cc4ccccc4s3)n2)cc1)N1CCC(N2CCCC2)CC1
remaining binding (binding, competition with immobilised ligand; 1 µM): 45%

COc1cnc(Nc2cccc(S(N)(=O)=O)c2)nc1N1CCN(c2ccccc2)C(=O)C1
remaining binding (binding, competition with immobilised ligand; 1 µM): 92%

CC(C)CC(=O)N1CCc2nc(-c3ccc(Br)cc3)nc(N(C)Cc3ccccc3)c2C1
remaining binding (cell-free assay, competition with immobilised ligand; 0.1 µM): 100%

O=C(c1ccc(Nc2ncc(Cl)c(-c3cc4ccccc4s3)n2)cc1)N1CCC(N2CCCC2)CC1
remaining binding (binding, competition with immobilised ligand; 1 µM): 27%

CC1CCCN1c1nccc(-c2cnn3ncccc23)n1 (stereo not shown)
remaining binding (binding; 1 µM): 90%

C[C@@H](c1ccc(-n2cnc3c(N)ncnc32)cc1)N1CCc2nn(C)c(Cc3ccccc3)c2C1=O
remaining binding (binding, competition with immobilised ligand; 0.1 µM): 73%

COc1ccc2c(c1)O[C@@H](c1ccc(OC)c(OC)c1)C[C@H]2NC(=O)C1(c2ccc3c(c2)OC(F)(F)O3)CC1
remaining binding (cell-free assay, competition with immobilised ligand; 1 µM): 95%

CN(CCCC(F)(F)F)c1nccc(-c2cnn3ncccc23)n1
remaining binding (binding; 1 µM): 99%

COc1cnc(Nc2cccc(S(N)(=O)=O)c2)nc1N1CCN(c2ccccc2)CC1
remaining binding (binding, competition with immobilised ligand; 1 µM): 100%

COCCOc1nc(-c2ccc(Cl)nc2)nc2c1CN(C(=O)c1ncn3ccccc13)CC2
remaining binding (cell-free assay, competition with immobilised ligand; 0.1 µM): 100%

c1cnn2ncc(-c3ccnc(N4CCC45COC5)n3)c2c1
remaining binding (binding; 1 µM): 96%
